Tests used:
[1] = system: hepatic de novo lipogenesis (DNL); experiment: Fructose-stimulated fractional hepatic DNL; type: in vivo, human; details: for Inhibition of fasting-adjusted fractional DNL AUEC relative to placebo: 10-hour period; for Inhibition of fasting-adjusted fractional DNL AUEC relative to placebo / Mean reduction of fasting-adjusted DNL at 10 hours postdose relative to placebo: mean ± SEM
In short: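 Overweight/obese men (18–50 y, BMI 25–32 kg/m²), 10/dose, placebo crossover, ≥5-day washout, fasted from hour −12. IV [1-13C]acetate (10 g in 1,000 mL 0.45% saline, 50 mL/hour, 19 h) from hour −9; capsule at hour 0; fructose 250 mg/kg every 30 min to hour +9.5. VLDL-TG palmitate by GC-MS/MIDA, hours −1 to +10; fasting-baseline-subtracted, AUEC, expressed relative to placebo.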

[2] = Safety: treatment-emergent adverse events after a single oral dose; type: in vivo, human
In short: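 TEAEs were any events after study medication and were coded to MedDRA v18.0. Events were attributed to the period's treatment, and events between acetate infusion and first dosing were counted separately. Monitoring included physical exams, vital signs (hours 0, 5.5, 10.5), clinical laboratory tests (day −1 and hour 10) and screening ECG.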

[3] = Plasma pharmacokinetics after a single oral dose; type: in vivo; details: human
In short: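 Single oral capsule dose with 240 mL water in fasted men during fructose feeding, n = 10/group. Plasma was sampled predose and hourly through 10 h. Levels were measured by validated HPLC-MS/MS, with a lower limit of quantitation of 0.5 ng/mL. Noncompartmental parameters were calculated from actual sample times.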

[4] = Serum lipids, leptin, adiponectin, glucose and blood ketones; type: in vivo, human; details: single dose of 20, 50, or 200 mg
In short: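 Blood was drawn at protocol-specified times during the fasted, fructose-fed crossover periods. Serum lipids and blood ketones (ketometer) were measured by a clinical laboratory. Leptin and adiponectin were measured by solid-phase ELISA.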

[5] = system: hepatic de novo lipogenesis (DNL); experiment: PK-PD analysis of plasma exposure versus fractional DNL; type: in vivo, human; details: all dose groups
In short: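 Each subject's time-matched plasma levels (sampled predose and hourly to 10 h, HPLC-MS/MS) were paired with fasting-adjusted fractional DNL at every sampling point for every dose group. The plasma levels at which 70% and 90% inhibition of maximal DNL occurred were read from these paired data.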

[6] = Hepatic extraction in preclinical studies; type: in vivo; details: cynomolgus monkeys, unpublished data
[7] = single doses between 30 and 1,000 mg; healthy adults; cited from earlier work
hepatic DNL = details: subjects with type 2 diabetes mellitus and hypertriglyceridemia; cited from earlier work

## COc1ccccc1[C@H](Cn1c(=O)n(C(C)(C)C(=O)O)c(=O)c2c(C)c(-c3ncco3)sc21)OC1CCOCC1 [NDI‐010976]
[1]; 20 mg single oral dose
  Inhibition of fasting-adjusted fractional DNL AUEC relative to placebo: approximately 70 ± 6%
  Mean reduction of fasting-adjusted DNL at 10 hours postdose relative to placebo: approximately 41 ± 9%
[1]; 20 mg, mean ± standard deviation
  Inhibition of fractional DNL at 2 hours postdose: 60 ± 26%
[1]; 50 mg single dose, 10-hour period vs matched placebo period
  Inhibition of DNL by fasting-adjusted DNL AUEC, all subjects: > 70%
[1]; 50 mg single oral dose
  Inhibition of fasting-adjusted fractional DNL AUEC relative to placebo: ~85 ± 3%
  Mean reduction of fasting-adjusted DNL at 10 hours postdose relative to placebo: ~53 ± 9%
[1]; 200 mg single dose
  Inhibition of DNL, all subjects: complete or near complete inhibition of DNL
[1]; 200 mg single oral dose
  Inhibition of fasting-adjusted fractional DNL AUEC relative to placebo: ~104 ± 2%
  Mean reduction of fasting-adjusted DNL at 10 hours postdose relative to placebo: ~94 ± 4%
[2]; 20 mg
  Number of subjects with TEAEs (% of subjects dosed): 3 (33%) subjects (%)
  Number of subjects without TEAEs (% of subjects dosed): 6 (67%) subjects (%)
[2]; 50 mg
  Number of subjects with TEAEs (% of subjects dosed): 7 (70%) subjects (%)
  Number of subjects without TEAEs (% of subjects dosed): 3 (30%) subjects (%)
[2]; 200 mg
  Number of subjects with TEAEs (% of subjects dosed): 5 (50%) subjects (%)
  Number of subjects without TEAEs (% of subjects dosed): 5 (50%) subjects (%)
[2]; Total, all doses
  Number of subjects with TEAEs (% of subjects dosed): 15 (52%) subjects (%)
  Number of subjects without TEAEs (% of subjects dosed): 14 (48%) subjects (%)
[2]; single oral doses 20 to 200 mg
  Deaths, serious AEs, Grade 3 or higher TEAEs: no deaths, serious AEs, or Grade 3 or higher TEAEs
  Safety and tolerability: safe and well tolerated
[3]
  Tmax: 1 to 2 h
[3]; 20 mg
  Cmax: 43.4 ng/mL
  concentration at 2 h: 5.7 to 23.5 ng/mL
[4]
  Effects on serum glucose, lipids, leptin, adiponectin, blood ketones: no significant NDI‐010976 effects
[5]; one data point outlier
  Plasma concentration associated with at least 70% inhibition of fractional DNL: > 2.2 ng/mL
[5]; two data point outliers
  Plasma concentration yielding >90% inhibition of fractional DNL: > 4.0 ng/mL
[6]
  Hepatic extraction: approximately 94%
[7]
  Tolerability: well tolerated

## CCc1ccc(CCOc2ccc(CC3SC(=O)NC3=O)cc2)nc1 (stereo not shown) [pioglitazone]
Hepatic DNL
  Reduction of hepatic DNL: 40%

Reference: paper PMC5599970 (Hepatology (Baltimore, Md.), 2017)
